Calls of active or inactive are those of the source. The calls are words filed in the database; no cut-off is given here. Non-standard residues stand in square brackets, D forms with d. Residues, ends and D or L forms follow the SMILES beside them. *: point of attachment. Phe(4-I) = N[C@@H](Cc1ccc(I)cc1)C(=O)O; CHN2 = [N-]=[N+]=C*
Experiments:
Cathepsin B = Cathepsin B (Homo sapiens, UniProt P07858); assay: Inhibition of human recombinant cathepsin B after 10 mins
Cathepsin S = Cathepsin S (Homo sapiens, UniProt P25774); assay: Inhibition of human recombinant cathepsin S after 10 mins
Procathepsin L = Procathepsin L (Homo sapiens, UniProt P07711); assay: Inhibition of human recombinant cathepsin L after 10 mins
Pro-cathepsin H = target: T1, Pro-cathepsin H (Homo sapiens, UniProt P09668); assay: Inhibition of human recombinant cathepsin H after 10 mins
T1 sequence (P09668 whole entry): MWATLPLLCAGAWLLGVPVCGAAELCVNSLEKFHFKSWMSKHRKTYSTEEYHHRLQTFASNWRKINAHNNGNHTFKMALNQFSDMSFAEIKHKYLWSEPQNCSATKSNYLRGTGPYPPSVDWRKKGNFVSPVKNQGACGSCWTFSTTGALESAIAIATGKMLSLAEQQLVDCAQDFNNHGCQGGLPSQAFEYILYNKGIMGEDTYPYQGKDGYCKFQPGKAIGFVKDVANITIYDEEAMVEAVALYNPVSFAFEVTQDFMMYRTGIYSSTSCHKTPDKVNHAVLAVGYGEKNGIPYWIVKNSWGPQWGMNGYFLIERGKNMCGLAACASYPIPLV

Dipeptidyl peptidase 1 [1] = target: T2, Dipeptidyl peptidase 1 (Homo sapiens, UniProt P53634); assay: Inhibition of human recombinant cathepsin C after 10 mins
Outline: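 Recombinant human cathepsin C at 1 nM in 25 mM MES pH 6.0, 50 mM NaCl, 5 mM DTT, with 50 μM Gly-Arg-AMC (twice Km). Enzyme preincubated with inhibitor 10 min, then substrate added, at room temperature. Fluorogenic AMC release.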

Neutrophil elastase [2] = target: T3, Neutrophil elastase (Mus musculus, UniProt Q3UP87); assay: Inhibition of neutrophil elastase activation in beta-estradiol differentiated mouse EcoM-G cells after 24 hrs; format: cell-based
T3 sequence (Q3UP87 whole entry): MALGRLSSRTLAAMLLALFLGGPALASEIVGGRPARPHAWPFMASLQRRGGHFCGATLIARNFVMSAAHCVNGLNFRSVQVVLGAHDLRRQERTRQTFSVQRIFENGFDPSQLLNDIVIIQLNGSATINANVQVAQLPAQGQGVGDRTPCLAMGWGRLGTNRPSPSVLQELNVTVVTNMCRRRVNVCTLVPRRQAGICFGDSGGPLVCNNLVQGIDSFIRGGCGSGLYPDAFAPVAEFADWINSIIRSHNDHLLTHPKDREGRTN
Outline: (§1)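 EcoM-G cells (cultures <3 months old) washed and seeded at 0.5×10^6 cells/ml without β-estradiol. After 24 h, compound added in Me₂SO (final 0.5%), then cells differentiated a further 24 h, harvested and lysed. NE assayed with 400 μM MeOSuc-AAPV-AMC, CG with 1 mM Suc-AAPF-pNA (405 nm, 5 min), Pr-3 with 10 μM internally quenched substrate (ex 328/em 393 nm), all from the same lysates. IC50 from four-parameter Hill fit.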

Cathepsin G [3] = target: T4, Cathepsin G (Mus musculus, UniProt P28293); assay: Inhibition of cathepsin G activation in beta-estradiol differentiated mouse EcoM-G cells after 24 hrs; format: cell-based; outline: as §1
T4 sequence (P28293 whole entry): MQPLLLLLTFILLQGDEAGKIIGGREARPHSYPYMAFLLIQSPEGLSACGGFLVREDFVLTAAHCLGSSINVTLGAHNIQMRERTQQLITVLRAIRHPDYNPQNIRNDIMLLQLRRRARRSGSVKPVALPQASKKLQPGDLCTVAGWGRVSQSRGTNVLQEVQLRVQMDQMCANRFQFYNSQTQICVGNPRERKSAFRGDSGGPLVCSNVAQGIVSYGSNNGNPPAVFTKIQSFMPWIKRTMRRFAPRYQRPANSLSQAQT

Dipeptidyl peptidase 1 [4] = target: T2, Dipeptidyl peptidase 1; assay: Inhibition of cathepsin C in human U937 cells at 1 uM after 24 hrs; format: cell-based; details: U-937
Outline: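 U937 at 0.4×10^6 cells/ml exposed 24 h to compound (final Me₂SO 0.5%), washed, lysed in 25 mM MES pH 6.0, 50 mM NaCl, 5 mM DTT, 0.2% NP-40. Protein-normalised lysate diluted 1:10 and assayed with 50 μM Gly-Arg-AMC (twice Km) at room temperature. Residual cathepsin C activity.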

U-937 [5] = assay: Cytotoxicity against human U937 cells at 1 uM after 72 hrs annexin-V propidium iodide method; format: functional
Outline: (§2)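 U937 plated at 0.4×10^6 cells/ml, compound in Me₂SO (final 0.5%). Cells harvested and re-seeded every 24 h in medium with freshly added inhibitor, for 72 h. Viability by annexin V-FITC/propidium iodide two-colour flow cytometry; cells negative for both stains counted viable.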

[6] = target: T5, Cathepsin G (Homo sapiens) (UniProt P08311); assay: Inhibition of human U937 cellular [35S]methionine-labeled cathepsin G binding to aprotinin by aprotinin-agarose silver-stained SDS-PAGE method; format: cell-based; details: U-937, in the assay text read “SDS-PAGE fluorography” for “silver-stained SDS-PAGE”
T5 sequence (whole entry): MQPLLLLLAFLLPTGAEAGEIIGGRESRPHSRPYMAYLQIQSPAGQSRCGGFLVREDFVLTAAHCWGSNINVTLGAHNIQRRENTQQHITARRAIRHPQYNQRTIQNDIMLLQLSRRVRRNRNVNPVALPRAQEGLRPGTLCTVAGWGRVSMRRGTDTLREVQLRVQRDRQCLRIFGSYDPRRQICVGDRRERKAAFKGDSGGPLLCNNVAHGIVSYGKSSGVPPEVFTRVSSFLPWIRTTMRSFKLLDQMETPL

Neutrophil elastase [7] = target: T6, Neutrophil elastase (Homo sapiens, UniProt P08246); assay: Blockade of neutrophil elastase processing in human U937 cells after 7 days by fluorogenic substrate cleavage assay; format: cell-based, U-937
T6 sequence (P08246 whole entry): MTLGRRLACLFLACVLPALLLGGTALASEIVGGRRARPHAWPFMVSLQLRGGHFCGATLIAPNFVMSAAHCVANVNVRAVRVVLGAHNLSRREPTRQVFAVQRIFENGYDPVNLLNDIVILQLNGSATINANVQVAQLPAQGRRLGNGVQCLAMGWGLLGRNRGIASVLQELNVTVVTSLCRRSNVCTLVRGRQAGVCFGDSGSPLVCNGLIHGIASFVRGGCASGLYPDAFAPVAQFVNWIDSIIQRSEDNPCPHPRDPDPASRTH
Outline: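 U937 seeded at 1×10^5 cells/ml with vehicle or inhibitor, passaged and diluted 10-fold into fresh medium with compound on days 3 and 5, harvested day 7. Cells washed and lysed in 20 mM Tris pH 7.5, 100 mM NaCl, 0.2% NP-40. NE rate measured with 400 μM MeOSuc-AAPV-AMC (ex 370/em 450 nm, 10 min). % inhibition vs vehicle, four wells per point.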

[8] = target: Neutrophil elastase (Mus musculus) (UniProt Q3UP87); assay: Inhibition of neutrophil elastase in mouse EcoM-G cells
Cathepsin G [9] = target: T7, Cathepsin G (Homo sapiens, UniProt P08311); assay: Inhibition of cathepsin G in human U937 cells; format: cell-based, U-937
T7 sequence (P08311 whole entry): T5 sequence (whole entry)

Cathepsin G [10] = target: T7, Cathepsin G; assay: Blockade of cathepsin G processing in human U937 cells by densitometry; format: cell-based, U-937
Outline: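 U937 cells washed, plated at 2×10^6 cells/ml in methionine/glutamine-free RPMI, inhibitor or 0.5% Me₂SO added during 30 min starvation, pulsed with [³⁵S]methionine (10 μCi/ml) 30 min, re-seeded in complete medium with inhibitor and chased 3 h. Lysates bound to aprotinin-agarose 1 h at room temperature, SDS-PAGE and fluorography. CG band quantitated by densitometry as % inhibition vs vehicle.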

Myeloblastin [11] = target: T8, Myeloblastin (Mus musculus, UniProt Q61096); assay: Inhibition of proteinase-3 activation in beta-estradiol differentiated mouse EcoM-G cells after 24 hrs; format: cell-based; outline: as §1
T8 sequence (Q61096 whole entry): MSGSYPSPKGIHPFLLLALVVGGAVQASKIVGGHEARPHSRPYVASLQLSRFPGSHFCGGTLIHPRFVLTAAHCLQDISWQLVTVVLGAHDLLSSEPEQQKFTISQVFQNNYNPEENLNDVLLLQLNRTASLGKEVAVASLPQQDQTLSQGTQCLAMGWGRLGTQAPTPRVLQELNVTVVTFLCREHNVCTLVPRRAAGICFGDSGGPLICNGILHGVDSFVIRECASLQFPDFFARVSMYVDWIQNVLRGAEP

U-937 [12] = assay: Cytotoxicity against human U937 cells at 30 uM after 72 hrs annexin-V propidium iodide method; format: functional; outline: as §2
Myeloblastin [13] = target: T9, Myeloblastin (Homo sapiens, UniProt P24158); assay: Inhibition of proteinase-3 in human U937 cells; format: cell-based, U-937
T9 sequence (P24158 whole entry): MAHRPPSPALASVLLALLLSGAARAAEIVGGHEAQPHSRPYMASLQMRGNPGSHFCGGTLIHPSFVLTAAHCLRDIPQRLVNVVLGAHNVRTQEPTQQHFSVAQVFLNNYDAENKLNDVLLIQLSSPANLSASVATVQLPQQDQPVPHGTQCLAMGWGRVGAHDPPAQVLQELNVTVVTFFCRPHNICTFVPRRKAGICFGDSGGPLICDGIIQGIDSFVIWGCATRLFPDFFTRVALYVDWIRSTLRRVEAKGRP

Chain of Procathepsin L (P07711 whole entry): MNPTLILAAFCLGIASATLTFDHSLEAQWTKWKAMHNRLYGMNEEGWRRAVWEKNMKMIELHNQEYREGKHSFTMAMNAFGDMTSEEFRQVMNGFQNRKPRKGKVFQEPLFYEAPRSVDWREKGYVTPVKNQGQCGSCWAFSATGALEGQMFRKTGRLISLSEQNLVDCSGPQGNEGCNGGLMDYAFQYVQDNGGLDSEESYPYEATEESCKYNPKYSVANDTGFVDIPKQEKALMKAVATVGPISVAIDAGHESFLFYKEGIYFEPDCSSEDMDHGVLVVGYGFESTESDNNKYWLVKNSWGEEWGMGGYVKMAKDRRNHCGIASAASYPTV
T2 sequence (P53634 25-134 limits assumed): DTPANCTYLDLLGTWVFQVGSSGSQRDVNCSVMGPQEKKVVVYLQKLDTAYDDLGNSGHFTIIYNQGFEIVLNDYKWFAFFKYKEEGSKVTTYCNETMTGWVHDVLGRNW
T2 sequence (P53634 231-394 limits assumed): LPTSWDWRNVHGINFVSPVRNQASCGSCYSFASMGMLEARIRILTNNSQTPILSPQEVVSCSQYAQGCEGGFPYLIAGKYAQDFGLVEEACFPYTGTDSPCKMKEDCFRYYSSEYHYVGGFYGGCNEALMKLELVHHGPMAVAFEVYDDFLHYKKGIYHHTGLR
T2 sequence (P53634 395-463 limits assumed): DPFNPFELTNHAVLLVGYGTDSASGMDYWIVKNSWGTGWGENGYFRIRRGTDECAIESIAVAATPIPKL
Chain of Cathepsin S (P25774 whole entry): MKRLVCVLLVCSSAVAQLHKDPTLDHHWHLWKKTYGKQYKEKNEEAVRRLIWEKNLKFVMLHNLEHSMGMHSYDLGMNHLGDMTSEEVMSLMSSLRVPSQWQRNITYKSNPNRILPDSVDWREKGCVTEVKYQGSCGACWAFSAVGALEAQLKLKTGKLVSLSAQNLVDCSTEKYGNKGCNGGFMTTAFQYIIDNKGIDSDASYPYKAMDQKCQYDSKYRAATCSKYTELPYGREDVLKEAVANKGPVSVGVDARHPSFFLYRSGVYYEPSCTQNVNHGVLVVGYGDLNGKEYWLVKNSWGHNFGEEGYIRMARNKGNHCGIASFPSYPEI

Structure (SMILES) | IC50 (Cathepsin B) | IC50 (Cathepsin S) | IC50 (Procathepsin L) | IC50 (Pro-cathepsin H) | IC50 (Dipeptidyl peptidase 1 [1]) | IC50 (Neutrophil elastase [2]) | IC50 (Cathepsin G [3]) | IC50 (Cathepsin G [10]) | IC50 (Myeloblastin [11]) | further results
CC(C)C[C@H](NC(=O)[C@H]1O[C@@H]1C(=O)O)C(=O)NCCCCN=C(N)N [E-64] | 10 nM | 7 nM | 13 nM | 190 nM | 770 nM | – | – | – | – | –
Cc1cc(C)cc(CC(NC(=O)C(c2ccccc2)c2ccccc2)C(=O)NCC#N)c1 (centres undefined) | 40 nM | 470 nM | 90 nM | – | – | > 50000 nM | > 50000 nM | – | – | –
C[C@H](N)C(=O)N[C@@H](Cc1ccc(I)cc1)C(=O)C=[N+]=[N-] | – | – | – | – | – | – | – | – | – | inhibition (Dipeptidyl peptidase 1 [4]): 99.6%; Activity (U-937 [5]): 32%; Activity [6]: Active
CCC[C@H](NC(=O)C(CC(C)C)NC(=O)c1ccc(-c2ccc(I)cc2)cc1)C(=O)[CH-][N+]#N (some centres undefined) | 65 nM | 9 nM | 10 nM | – | 450 nM | – | – | – | – | –
[N-]=[N+]=CC(=O)[C@H](Cc1ccccc1)NC(=O)CN (H-Gly-Phe-CHN2) | – | – | – | – | – | – | – | – | – | inhibition (Dipeptidyl peptidase 1 [4]): 100%; Activity (U-937 [5]): 32%
N#C[C@@]1(NC(=O)C(N)Cc2sccc2F)C[C@@H]1c1ccccc1 (some centres undefined) | > 50000 nM | 33400 nM | 15500 nM | > 50000 nM | – | 150 nM | 690 nM | 90 nM | 150 nM | IC50 (Neutrophil elastase [7]): 170 nM; IC50 [8]: > 10000 nM; IC50 (Cathepsin G [9]): > 10000 nM
CS(=O)(=O)C[C@H](N[C@@H](c1ccc(Br)cc1)C(F)(F)F)C(=O)NC1(C#N)CC1 | 280 nM | 10 nM | 430 nM | > 50000 nM | > 10000 nM | > 50000 nM | > 50000 nM | > 50000 nM | – | –
N#C[C@]1(NC(=O)C(N)Cc2cccs2)C[C@H]1c1ccccc1.O=C(O)C(F)(F)F (single isomer, unassigned) | > 50000 nM | > 50000 nM | > 50000 nM | > 50000 nM | > 30000 nM | > 50000 nM | > 50000 nM | > 50000 nM | > 50000 nM | IC50 (Neutrophil elastase [7]): > 30000 nM; Activity (U-937 [12]): 98%
N#C[C@]1(NC(=O)C(N)Cc2cncs2)C[C@H]1c1ccccc1 (some centres undefined) | – | – | – | – | 790 nM | 7930 nM | > 50000 nM | – | – | –
[N-]=[N+]=CC(=O)[C@H](Cc1ccc(I)cc1)NC(=O)CN (H-Gly-[Phe(4-I)]-CHN2) | 2940 nM | > 50000 nM | 29500 nM | 9800 nM | 1 nM | – | – | – | – | IC50 [8]: > 50000 nM; IC50 (Cathepsin G [9]): > 50000 nM; IC50 (Myeloblastin [13]): > 50000 nM
CCOC(=O)[C@H]1O[C@@H]1C(=O)N[C@@H](CC(C)C)C(=O)NCCC(C)C [ALOXISTATIN] | – | – | – | – | – | > 10000 nM | > 10000 nM | 1100 nM | > 10000 nM | –
CCC[C@@H](NC(=O)N1C(=O)C(CC)(CC)[C@@H]1Oc1ccc(C(=O)N2CCN(C)CC2)cc1)c1ccc2c(c1)OCO2 | – | – | – | – | – | – | – | – | – | Activity [6]: inactive
N#[N+][CH-]C(=O)[C@H](Cc1ccccc1)NC(=O)CN | > 30000 nM | – | 25500 nM | 29000 nM | 51 nM | – | – | – | – | –
CC(C)C[C@@H](NC(=O)N1CCOCC1)C(=O)N[C@@H](/C=C/S(=O)(=O)c1ccccc1)CCc1ccccc1 | 1360 nM | 1 nM | – | – | > 10000 nM | 25500 nM | 39800 nM | – | 21200 nM | –
N#C[C@]1(NC(=O)[C@@H](N)Cc2ccccc2F)C[C@H]1c1ccccc1 | > 3000 nM | 1600 nM | 560 nM | – | > 220 nM | 5490 nM | 17600 nM | 1200 nM | 4550 nM | IC50 (Neutrophil elastase [7]): 1900 nM
